Key:
[1] = tested on: Radical scavenging activity; experiment: Antioxidant activity assessed as DPPH radical scavenging activity at 10 mg/ml after 15 mins by spectrophotometry; type: functional
Method in brief: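 Sample (10 µL at 0.1, 1.0 or 10.0 mg/mL) mixed with 0.1 mM DPPH in methanol (150 µL), kept in the dark at room temperature on a shaker for 15 min. Percentage scavenging = [(A0 − A1)/A0] × 100, with A0 and A1 the absorbance without and with sample.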

[2] = biological target: Sucrase-isomaltase, intestinal (Rattus norvegicus) (UniProt P23739); experiment: Inhibition of rat intestine sucrase using sucrose as substrate at 10 mg/ml incubated for 10 mins prior to substrate addition measured after 40 mins by glucose oxidase colorimetric method
Sucrase-isomaltase, intestinal (Rattus norvegicus), sequence (P23739 1-1013 limits assumed): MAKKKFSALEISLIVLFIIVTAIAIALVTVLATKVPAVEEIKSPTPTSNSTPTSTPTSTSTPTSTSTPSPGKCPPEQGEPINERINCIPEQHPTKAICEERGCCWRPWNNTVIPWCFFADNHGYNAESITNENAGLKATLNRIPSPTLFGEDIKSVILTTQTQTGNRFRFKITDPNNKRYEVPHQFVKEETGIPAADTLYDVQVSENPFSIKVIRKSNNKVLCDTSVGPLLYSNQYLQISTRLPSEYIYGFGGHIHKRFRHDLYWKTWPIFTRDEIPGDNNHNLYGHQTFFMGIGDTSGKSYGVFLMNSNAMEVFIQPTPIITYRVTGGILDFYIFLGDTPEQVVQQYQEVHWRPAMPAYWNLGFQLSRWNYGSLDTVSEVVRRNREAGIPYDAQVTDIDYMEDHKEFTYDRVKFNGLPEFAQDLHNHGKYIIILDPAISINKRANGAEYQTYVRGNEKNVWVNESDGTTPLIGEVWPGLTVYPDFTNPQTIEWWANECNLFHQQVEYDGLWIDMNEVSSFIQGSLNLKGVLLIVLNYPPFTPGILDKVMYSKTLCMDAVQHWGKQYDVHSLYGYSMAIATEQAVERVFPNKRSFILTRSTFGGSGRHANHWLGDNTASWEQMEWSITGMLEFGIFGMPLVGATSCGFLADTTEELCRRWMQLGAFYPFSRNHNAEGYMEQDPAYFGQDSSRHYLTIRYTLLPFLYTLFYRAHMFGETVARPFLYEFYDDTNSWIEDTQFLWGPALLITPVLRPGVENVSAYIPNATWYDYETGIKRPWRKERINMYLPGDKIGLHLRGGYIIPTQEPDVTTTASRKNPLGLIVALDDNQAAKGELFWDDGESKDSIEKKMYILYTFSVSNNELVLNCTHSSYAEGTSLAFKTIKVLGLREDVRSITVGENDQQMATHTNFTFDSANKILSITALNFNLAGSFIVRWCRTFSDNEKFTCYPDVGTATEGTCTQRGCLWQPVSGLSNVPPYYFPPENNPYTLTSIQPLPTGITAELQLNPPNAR
Sucrase-isomaltase, intestinal (Rattus norvegicus), sequence (P23739 1014-1841 limits assumed): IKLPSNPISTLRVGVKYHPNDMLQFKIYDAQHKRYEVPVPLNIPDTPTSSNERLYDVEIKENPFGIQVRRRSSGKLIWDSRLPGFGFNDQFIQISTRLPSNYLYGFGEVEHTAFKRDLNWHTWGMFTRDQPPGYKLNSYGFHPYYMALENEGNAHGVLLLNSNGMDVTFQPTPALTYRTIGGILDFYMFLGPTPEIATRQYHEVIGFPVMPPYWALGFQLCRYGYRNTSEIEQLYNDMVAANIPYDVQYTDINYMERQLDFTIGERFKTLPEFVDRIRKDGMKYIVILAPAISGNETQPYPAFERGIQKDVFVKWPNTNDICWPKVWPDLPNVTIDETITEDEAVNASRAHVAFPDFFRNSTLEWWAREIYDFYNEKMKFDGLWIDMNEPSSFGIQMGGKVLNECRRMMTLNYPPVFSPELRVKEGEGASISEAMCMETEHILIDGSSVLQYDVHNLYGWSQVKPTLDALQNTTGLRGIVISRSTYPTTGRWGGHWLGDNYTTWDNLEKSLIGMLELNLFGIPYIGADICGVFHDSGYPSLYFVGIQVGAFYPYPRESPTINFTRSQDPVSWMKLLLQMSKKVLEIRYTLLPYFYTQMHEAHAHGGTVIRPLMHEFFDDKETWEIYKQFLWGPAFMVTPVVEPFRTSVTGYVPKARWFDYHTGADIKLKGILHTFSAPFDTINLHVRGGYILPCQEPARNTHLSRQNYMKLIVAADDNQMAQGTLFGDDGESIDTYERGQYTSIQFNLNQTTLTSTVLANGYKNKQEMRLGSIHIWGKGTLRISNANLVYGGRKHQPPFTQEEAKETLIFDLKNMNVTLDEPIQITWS

Saccharomyces cerevisiae = experiment: Inhibition of yeast type 1 alpha-glucosidase using PNPG as substrate at 10 mg/ml incubated for 10 mins prior to substrate addition measured after 20 mins by spectrophotometry
[3] = tested on: Maltase-glucoamylase, intestinal (Rattus norvegicus); experiment: Inhibition of rat intestine maltase using maltose as substrate at 10 mg/ml incubated for 10 mins prior to substrate addition measured after 40 mins by glucose oxidase colorimetric method
[4] = tested on: Radical scavenging activity; experiment: Antioxidant activity assessed as DPPH radical scavenging activity after 15 mins by spectrophotometry; type: functional
Method in brief: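 Sample (10 µL at 0.1, 1.0 or 10.0 mg/mL) mixed with 0.1 mM DPPH in methanol (150 µL), kept in the dark at room temperature on a shaker for 15 min. Absorbance read at 517 nm. Percentage scavenging = [(A0 − A1)/A0] × 100, with A0 and A1 the absorbance without and with sample.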

[5] = biological target: T1, Sucrase-isomaltase, intestinal (Rattus norvegicus, UniProt P23739); experiment: Inhibition of rat intestine sucrase using sucrose as substrate incubated for 10 mins prior to substrate addition measured after 40 mins by glucose oxidase colorimetric method
T1 sequence (P23739 1-1013 limits assumed): as the sequence (P23739 1-1013 limits assumed) above
T1 sequence (P23739 1014-1841 limits assumed): as the sequence (P23739 1014-1841 limits assumed) above
Method in brief: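 Crude enzyme from centrifuged (12,000 g, 30 min) intestinal supernatant containing both maltase and sucrase. Test compound (1 mg/mL stock, DMSO) preincubated with enzyme at 37 C for 10 min. Substrate in 0.1 M phosphate buffer pH 6.9 (maltose 0.58 mM or sucrose 20 mM) added, then 40 min at 37 C. Quenched at 80 C for 15 min. Released glucose measured by glucose oxidase kit.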

[6] = Inhibition of yeast type 1 alpha-glucosidase using PNPG as substrate incubated for 10 mins prior to substrate addition measured after 20 mins by spectrophotometry; set-up: species or system Saccharomyces cerevisiae
[7] = biological target: T1, Sucrase-isomaltase, intestinal; experiment: Non-competitive inhibition of rat intestine sucrase using sucrose as substrate by Lineweaver-Burk plot analysis
Method in brief: (§1)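 Same maltase/sucrase reactions, with activity held at 0.45 (maltase) and 0.09 (sucrase) U/mg protein. Inhibitor 0 to 20.4 mM against substrate 1.0 to 20.0 mM. Vmax and Km obtained from Lineweaver–Burk intercepts and slopes. Ki (EI) from a secondary plot of slope versus inhibitor concentration; Ki′ (ESI) from a secondary plot of intercept versus inhibitor concentration.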

[8] = biological target: T1, Sucrase-isomaltase, intestinal; experiment: Competitive inhibition of rat intestine sucrase using sucrose as substrate by Lineweaver-Burk plot analysis; method in brief: as §1

SMILES | inhibition [2] [%] | inhibition (Saccharomyces cerevisiae) [%] | IC50 [5] [µM] | inhibition [1] [%] | further results
O=C(O)/C=C/c1ccc(O)c(O)c1 [CAFFEIC ACID] | – | < 30 | 87.4 | – | IC50 [4]: 150 µM
COc1ccccc1/C=C/C(=O)O[C@H]1C[C@@H](O)[C@H](O)[C@@H](O)[C@H]1O | < 30 | – | – | – | –
COc1ccc(/C=C/C(=O)O[C@H]2C[C@@H](O)[C@H](O)[C@@H](O)[C@H]2O)cc1OC | < 30 | – | – | – | –
COc1ccccc1/C=C/C(=O)O[C@@H]1C[C@@H](O)[C@H](O)[C@@H](O)[C@H]1O | < 30 | – | – | – | –
COc1cc(/C=C/C(=O)O[C@H]2C[C@@H](O)[C@H](O)[C@@H](O)[C@H]2O)ccc1O | – | < 30 | 171 | < 50 | –
COc1ccc(O)c(C(C)(C)C)c1.COc1ccc(O)cc1C(C)(C)C [BUTYLATED HYDROXYANISOLE] | – | – | – | – | IC50 [4]: 0.1 µM
COc1ccc(/C=C/C(=O)O[C@H]2C[C@@H](O)[C@H](O)[C@@H](O)[C@H]2O)cc1O | – | < 30 | 805 | < 50 | –
COc1ccc(/C=C/C(=O)O[C@@H]2C[C@@H](O)[C@H](O)[C@@H](O)[C@H]2O)cc1OC | < 30 | – | – | – | –
C[C@H]1O[C@H](O[C@H]2[C@H](O)[C@@H](O)[C@@H](O[C@H]3[C@H](O)[C@@H](O)C(O)O[C@@H]3CO)O[C@@H]2CO)[C@H](O)[C@@H](O)[C@@H]1N[C@H]1C=C(CO)[C@@H](O)[C@H](O)[C@H]1O (stereo partly drawn) [ACARBOSE] | – | – | – | – | IC50 [6]: 404 µM
O=C(/C=C/c1ccc(O)c(O)c1)O[C@H]1C[C@@H](O)[C@H](O)[C@@H](O)[C@H]1O | – | < 30 | 954 | < 50 | –
COc1cc(/C=C/C(=O)O[C@@H]2C[C@@H](O)[C@H](O)[C@@H](O)[C@H]2O)cc(OC)c1OC | < 30 | < 30 | – | < 50 | inhibition [3]: < 30%
O=C(/C=C/c1ccc(O)c(O)c1)O[C@@H]1C[C@@H](O)[C@H](O)[C@@H](O)[C@H]1O | – | < 30 | 43.6 | – | Ki [7]: 47.5 µM; Ki [8]: 22.4 µM; IC50 [4]: 110 µM

The next lines start with results.

inhibition [2] [%] | inhibition (Saccharomyces cerevisiae) [%] | IC50 [5] [µM] | SMILES | inhibition [1] [%] | further results
< 30 | < 30 | – | COc1ccc(/C=C/C(=O)O[C@H]2C[C@@H](O)[C@H](O)[C@@H](O)[C@H]2O)cc1 | < 50 | inhibition [3]: < 30%
< 30 | < 30 | – | COc1ccc(/C=C/C(=O)O[C@@H]2C[C@@H](O)[C@H](O)[C@@H](O)[C@H]2O)cc1 | < 50 | inhibition [3]: < 30%
< 30 | – | – | COc1cccc(/C=C/C(=O)O[C@H]2C[C@@H](O)[C@H](O)[C@@H](O)[C@H]2O)c1 | – | –
– | < 30 | 53 | COc1ccc(/C=C/C(=O)O[C@@H]2C[C@@H](O)[C@H](O)[C@@H](O)[C@H]2O)cc1O | < 50 | –
< 30 | – | – | COc1cccc(/C=C/C(=O)O[C@@H]2C[C@@H](O)[C@H](O)[C@@H](O)[C@H]2O)c1 | – | –
– | < 30 | 67.2 | COc1cc(/C=C/C(=O)O[C@@H]2C[C@@H](O)[C@H](O)[C@@H](O)[C@H]2O)ccc1O | < 50 | –

Reference: ChEMBL document CHEMBL2417409 (Eur J Med Chem, 2013)
